Experimental findings from ChEMBL document CHEMBL1125799, “Gossypol and derivatives: a new class of aldose reductase inhibitors” (J Med Chem, 1991) are described below.

Structures are written as SMILES.

For one test, the target named is T1, Aldo-keto reductase family 1 member B1 (Homo sapiens, UniProt P15121). In words: The compound was tested for inhibitory activity against Aldose reductase from human placenta. The method, boiled down: (§1)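 Aldose reductase purified from human placenta, with NADP present throughout purification and storage, kept at –20 °C. Assay in 0.1 M sodium phosphate pH 7 with 10 mM D,L-glyceraldehyde substrate and 0.1 mM NADPH at 25 ± 1 °C. NADPH oxidation followed as A340 decrease. Initial rates corrected for the rate without aldehyde substrate. Ki derived from Dixon plots.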
The term Ki denotes the equilibrium dissociation constant of an inhibitor or competing ligand from its target. High values mean lower affinity, low ones higher affinity. In the case of `COc1c(-c2c(C)cc3c(C(C)C)c(O)c(O)c(CO)c3c2OC)c(C)cc2c(C(C)C)c(O)c(O)c(CO)c12`, the inhibition constant (Ki) came out at 4.3 µM.
Still for that read-out and setting: the figure for `COc1c(OC)c(C=O)c2c(OC)c(-c3c(C)cc4c(C(C)C)c(OC)c(OC)c(C=O)c4c3OC)c(C)cc2c1C(C)C` is 56 µM; for `COc1c(-c2c(C)cc3c(C(C)C)c(O)c(O)c(C#N)c3c2OC)c(C)cc2c(C(C)C)c(O)c(O)c(C#N)c12` it is 2.8 µM.
Still for that read-out and setting: under `Cc1cc2c(C(C)C)c(O)c(O)c(C#N)c2c(OC(=O)C(C)(C)C)c1-c1c(C)cc2c(C(C)C)c(O)c(O)c(C#N)c2c1OC(=O)C(C)(C)C` stands 2.5 µM.
In turn, `C/C=C/C(=O)Oc1c(-c2c(C)cc3c(C(C)C)c(O)c(O)c(C#N)c3c2OC(=O)/C=C/C)c(C)cc2c(C(C)C)c(O)c(O)c(C#N)c12` registered a Ki of 1.3 µM.
`COc1c(OC)c(C=O)c2c(O)c(-c3c(C)cc4c(C(C)C)c(OC)c(OC)c(C=O)c4c3O)c(C)cc2c1C(C)C` displayed a Ki of 9.7 µM.
`Cc1cc2c(C(C)C)c(O)c(O)c(/C=N/O)c2c(O)c1-c1c(C)cc2c(C(C)C)c(O)c(O)c(/C=N/O)c2c1O` yielded a Ki of 7.8 µM.
On to `Cc1cc2c(C(C)C)c(O)c(O)c3c2c(c1-c1c(C)cc2c(C(C)C)c(O)c(O)c4c2c1OC4=N)OC3=N`, for which the Ki was 9.3 µM.
Take `COc1c(O)c(C=O)c2c(O)c(-c3c(C)cc4c(C(C)C)c(OC)c(O)c(C=O)c4c3O)c(C)cc2c1C(C)C` [6,6'-METHOXYGOSSYPOL]: the Ki is 1.5 µM.
Still for that read-out and setting: the figure for `Cc1cc2c(C(C)C)c(O)c(O)c(C=O)c2c(O)c1-c1c(C)cc2c(C(C)C)c(O)c(O)c(C=O)c2c1O` [GOSSYPOL] is 0.5 µM.

A further test concerns the target T1, Aldo-keto reductase family 1 member B1. In words: The compound was tested for inhibitory activity against aldose reductase from human placenta. The method, boiled down:
as §1
For `Cc1cc2c(C(C)C)c(O)c(O)c3c2c(c1-c1c(C)cc2c(C(C)C)c(O)c(O)c4c2c1OC4=O)OC3=O`, the Ki was found to be 0.15 µM.
Still for that read-out and setting: the figure for `COc1c(OC)c2c3c(c(-c4c(C)cc5c(C(C)C)c(OC)c(OC)c6c5c4OC6=O)c(C)cc3c1C(C)C)OC2=O` is 48 µM.
The same measure, in the same setting: the figure for `COc1c(-c2c(C)cc3c(C(C)C)c(O)c(O)c(C=O)c3c2OC)c(C)cc2c(C(C)C)c(O)c(O)c(C=O)c12` is 0.31 µM; for `CCC(=O)Oc1c(-c2c(C)cc3c(C(C)C)c(O)c(O)c(C#N)c3c2OC(=O)CC)c(C)cc2c(C(C)C)c(O)c(O)c(C#N)c12` it is 6.8 µM; for `CCCCCC(=O)Oc1c(-c2c(C)cc3c(C(C)C)c(O)c(O)c(C#N)c3c2OC(=O)CCCCC)c(C)cc2c(C(C)C)c(O)c(O)c(C#N)c12` it is 3.1 µM.
As for `CC(=O)Oc1c(-c2c(C)cc3c(C(C)C)c(O)c(O)c(C#N)c3c2OC(C)=O)c(C)cc2c(C(C)C)c(O)c(O)c(C#N)c12`, the Ki worked out at 7.3 µM.
Same read-out and setting: under `CCCCC(=O)Oc1c(-c2c(C)cc3c(C(C)C)c(O)c(O)c(C#N)c3c2OC(=O)CCCC)c(C)cc2c(C(C)C)c(O)c(O)c(C#N)c12` stands 4.7 µM; under `CCCC(=O)Oc1c(-c2c(C)cc3c(C(C)C)c(O)c(O)c(C#N)c3c2OC(=O)CCC)c(C)cc2c(C(C)C)c(O)c(O)c(C#N)c12`, 5.3 µM.
